Source: ChEMBL document CHEMBL4177770, “Discovery of MK-6169, a Potent Pan-Genotype Hepatitis C Virus NS5A Inhibitor with Optimized Activity against Common Resistance-Associated Substitutions” (J Med Chem, 2018)
Where a chain is given by its changes, count along the chain named.

Tests used:
[1] = molecular target: T1, Nonstructural protein 5A (Hepatitis C virus) (UniProt Q5L478); assay: Inhibition of NS5A L31V mutant in HCV genotype 1a infected in HuH7 replicon cells assessed as decrease in viral replication after 3 days by RT-PCR method; assay type: cell-based; details: Hepatitis C virus subtype 1a
T1 sequence (whole entry): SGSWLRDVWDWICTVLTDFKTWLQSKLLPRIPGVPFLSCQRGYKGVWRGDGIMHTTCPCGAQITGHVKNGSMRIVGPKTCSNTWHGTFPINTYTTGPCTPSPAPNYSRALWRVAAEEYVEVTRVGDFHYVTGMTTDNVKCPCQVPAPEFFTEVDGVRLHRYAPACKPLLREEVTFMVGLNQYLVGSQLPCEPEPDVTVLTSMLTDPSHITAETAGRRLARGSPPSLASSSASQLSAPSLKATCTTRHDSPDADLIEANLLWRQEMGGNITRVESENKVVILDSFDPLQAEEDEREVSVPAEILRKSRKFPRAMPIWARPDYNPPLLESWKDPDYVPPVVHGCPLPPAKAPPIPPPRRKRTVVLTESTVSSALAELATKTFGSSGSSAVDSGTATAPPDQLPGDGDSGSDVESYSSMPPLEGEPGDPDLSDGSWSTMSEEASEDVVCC

[2] = system: T2, Nonstructural protein 5A (Hepatitis C virus), Q5L478 [Y93H]; assay: Inhibition of NS5A Y93H mutant in HCV genotype 1a infected in HuH7 replicon cells assessed as decrease in viral replication after 3 days by RT-PCR method; assay type: cell-based; details: Hepatitis C virus subtype 1a
T2 sequence (whole entry): T1 sequence (whole entry) with Y93H

[3] = Half life in Wistar Han rat at 2 mg/kg, iv by LC/MS method; assay type: ADME, organism-based; details: in vivo
How it was run: (§1)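 Male Wistar Han rats, two per group, dosed IV at 2 mg/kg in 60% PEG200. Plasma was obtained by centrifuging the blood, and compound concentrations were measured by LC/MS.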

[4] = molecular target: T1, Nonstructural protein 5A (Hepatitis C virus); assay: Inhibition of NS5A in HCV genotype 1a infected in HuH7 replicon cells assessed as decrease in viral replication after 3 days by RT-PCR method; assay type: cell-based; details: Hepatitis C virus subtype 1a
[5] = Clearance in Wistar Han rat at 2 mg/kg, iv by LC/MS method; assay type: ADME, organism-based; details: in vivo; how it was run: as §1
[6] = molecular target: T1, Nonstructural protein 5A (Hepatitis C virus); assay: Inhibition of NS5A in HCV genotype 4a infected in HuH7 replicon cells assessed as decrease in viral replication after 3 days by RT-PCR method; assay type: cell-based; details: Hepatitis C virus subtype 4a
[7] = molecular target: T1, Nonstructural protein 5A (Hepatitis C virus); assay: Inhibition of NS5A in HCV genotype 1b infected in HuH7 replicon cells assessed as decrease in viral replication after 3 days by RT-PCR method; assay type: cell-based; details: Hepatitis C virus subtype 1b
[8] = molecular target: T1, Nonstructural protein 5A (Hepatitis C virus); assay: Inhibition of NS5A L31M mutant in HCV genotype 2b infected in HuH7 replicon cells assessed as decrease in viral replication after 3 days by RT-PCR method; assay type: cell-based; details: Hepatitis C virus subtype 2b
[9] = Oral bioavailability in Wistar Han rat at 10 mg/kg by LC/MS method; assay type: ADME, organism-based; details: in vivo
How it was run: (§2)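 Male Wistar Han rats, two per dosing group, dosed orally at 10 mg/kg in 10% TWEEN. Plasma was separated from collected blood by centrifugation and analysed by LC/MS.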

[10] = Drug level in Wistar Han rat at 10 mg/kg, po measured at 24 hrs by LC/MS method; assay type: ADME, organism-based; details: in vivo, read-out: Drug uptake; how it was run: as §2
[11] = Cmax in Wistar Han rat at 10 mg/kg, po by LC/MS method; assay type: ADME, organism-based; parameters: dose 10 mg/kg, route oral; details: in vivo; how it was run: as §2
[12] = molecular target: T1, Nonstructural protein 5A (Hepatitis C virus); assay: Inhibition of NS5A in HCV genotype 3a infected in HuH7 replicon cells assessed as decrease in viral replication after 3 days by RT-PCR method; assay type: cell-based; details: Hepatitis C virus subtype 3a
[13] = AUC in Wistar Han rat at 10 mg/kg, po by LC/MS method; assay type: ADME, organism-based; details: in vivo; how it was run: as §2

| Compound | EC90 [1] | EC90 [2] | half-life [3] | EC90 [4] | clearance [5] | EC90 [6] | EC90 [7] | EC90 [8] | bioavailability [9] | concentration at 24 h [10] | Cmax [11] | EC90 [12] | AUC [13] |
| --- | --- | --- | --- | --- | --- | --- | --- | --- | --- | --- | --- | --- | --- |
| COC(=O)N[C@H](C(=O)N1CCC[C@H]1c1ncc(-c2cc(F)c3c(c2)O[C@@H](c2ccc(C4CC4)s2)n2c-3cc3cc(-c4cnc([C@@H]5CCCN5C(=O)[C@@H](NC(=O)OC)C5CCO[C@H](C)C5)[nH]4)ccc32)[nH]1)C(C)C (stereo partly specified) | 3 pM | 0.009 nM | 282 min | 4 pM | 11 mL/min/kg | 10 pM | 4 pM | 0.014 nM | 1.4% | 1 nM | 25 nM | 7 pM | 0.21 µM·h |
| COC(=O)N[C@H](C(=O)N1CCC[C@H]1c1ncc(-c2cc(F)c3c(c2)O[C@@H](c2ccc(C4CC4)s2)n2c-3cc3cc(-c4cnc([C@@H]5CCCN5C(=O)[C@@H](NC(=O)OC)C5CC6CCC(C5)O6)[nH]4)ccc32)[nH]1)C(C)C (stereo partly specified) | 6 pM | 0.028 nM | 234 min | 5 pM | 13 mL/min/kg | 8 pM | 4 pM | 0.019 nM | 2.5% | 3 nM | 24 nM | 12 pM | 0.33 µM·h |
| COC(=O)N[C@H](C(=O)N1CCC[C@H]1c1ncc(-c2cc(F)c3c(c2)O[C@@H](c2ccc(C4CC4)s2)n2c-3cc3cc(-c4cnc([C@@H]5CCCN5C(=O)[C@@H](NC(=O)OC)C5CC(C)(C)OC(C)(C)C5)[nH]4)ccc32)[nH]1)C(C)C | 4 pM | 0.047 nM | 462 min | 4 pM | 7 mL/min/kg | 4 pM | 2 pM | 0.073 nM | 3.1% | 5 nM | 76 nM | 7 pM | 0.7 µM·h |
| CCCc1ncc([C@@H]2Oc3cc(-c4cnc([C@@H]5CCCN5C(=O)[C@@H](NC(=O)OC)C(C)C)[nH]4)cc(F)c3-c3cc4cc(-c5cnc([C@@H]6CCCN6C(=O)[C@@H](NC(=O)OC)[C@@H]6CCOC(C)(C)C6)[nH]5)ccc4n32)s1 | 6 pM | 0.018 nM | 270 min | 4 pM | 21 mL/min/kg | 6 pM | 5 pM | 0.015 nM | 1% | 1 nM | 20 nM | 8 pM | 0.08 µM·h |
| COC(=O)N[C@H](C(=O)N1CCC[C@H]1c1ncc(-c2ccc3c(c2)cc2n3[C@H](c3ccc4c(c3)OCCN4C)Oc3cc(-c4cnc([C@@H]5CCCN5C(=O)[C@@H](NC(=O)OC)C5CCOCC5)[nH]4)cc(F)c3-2)[nH]1)C(C)C | – | 0.073 nM | 228 min | 71 pM | 13 mL/min/kg | 9 pM | 7 pM | 0.054 nM | 0.8% | 1 nM | 16 nM | 17 pM | 0.1 µM·h |
| COC(=O)N[C@H](C(=O)N1CCC[C@H]1c1ncc(-c2cc(F)c3c(c2)O[C@@H](c2cc4c(s2)CCC4)n2c-3cc3cc(-c4cnc([C@@H]5CCCN5C(=O)[C@@H](NC(=O)OC)[C@@H]5CCOC(C)(C)C5)[nH]4)ccc32)[nH]1)C(C)C | 6 pM | 0.117 nM | 258 min | 5 pM | 9 mL/min/kg | 6 pM | 6 pM | 0.043 nM | 10.2% | 6 nM | 290 nM | 9 pM | 1.9 µM·h |
| COC(=O)N[C@H](C(=O)N1CCC[C@H]1c1ncc(-c2cc(F)c3c(c2)O[C@@H](c2ccc4c(c2)OCCC4)n2c-3cc3cc(-c4cnc([C@@H]5CCCN5C(=O)[C@@H](NC(=O)OC)[C@@H]5CCOC(C)(C)C5)[nH]4)ccc32)[nH]1)C(C)C | 4 pM | 0.048 nM | 228 min | 3 pM | 25 mL/min/kg | 5 pM | 5 pM | 0.017 nM | 1.2% | 1 nM | 10 nM | 7 pM | 0.08 µM·h |
| COC(=O)N[C@H](C(=O)N1CCC[C@H]1c1ncc(-c2cc(F)c3c(c2)O[C@@H](c2ccc(C(C)C)s2)n2c-3cc3cc(-c4cnc([C@@H]5CCCN5C(=O)[C@@H](NC(=O)OC)[C@@H]5CCOC(C)(C)C5)[nH]4)ccc32)[nH]1)C(C)C | 4 pM | 0.036 nM | 576 min | 4 pM | 5 mL/min/kg | 6 pM | 5 pM | 0.038 nM | 2.7% | 4 nM | 100 nM | 6 pM | 0.8 µM·h |
| COC(=O)N[C@H](C(=O)N1CCC[C@H]1c1ncc(-c2cc(F)c3c(c2)O[C@@H](c2nc4c(s2)CCC4)n2c-3cc3cc(-c4cnc([C@@H]5CCCN5C(=O)[C@@H](NC(=O)OC)[C@@H]5CCOC(C)(C)C5)[nH]4)ccc32)[nH]1)C(C)C | – | 0.59 nM | – | 5 pM | – | 7 pM | 4 pM | 0.174 nM | – | – | – | 13 pM | – |
| COC(=O)N[C@H](C(=O)N1CCC[C@H]1c1ncc(-c2cc(F)c3c(c2)O[C@@H](c2cnc(C(C)C)s2)n2c-3cc3cc(-c4cnc([C@@H]5CCCN5C(=O)[C@@H](NC(=O)OC)[C@@H]5CCOC(C)(C)C5)[nH]4)ccc32)[nH]1)C(C)C | 4 pM | 0.329 nM | – | 6 pM | – | 7 pM | 6 pM | 0.019 nM | – | – | – | 38 pM | – |
| COC(=O)N[C@H](C(=O)N1CCC[C@H]1c1ncc(-c2cc(F)c3c(c2)O[C@@H](c2ccc4c(c2)O[C@@H](C)CC4)n2c-3cc3cc(-c4cnc([C@@H]5CCCN5C(=O)[C@@H](NC(=O)OC)[C@@H]5CCOC(C)(C)C5)[nH]4)ccc32)[nH]1)C(C)C | 5 pM | 0.348 nM | – | 5 pM | – | 8 pM | 7 pM | 0.102 nM | – | – | – | 8 pM | – |
| CC[C@@H]1CC([C@H](NC(=O)OC)C(=O)N2CCC[C@H]2c2ncc(-c3ccc4c(c3)cc3n4[C@H](c4ccc(C5CC5)s4)Oc4cc(-c5cnc([C@@H]6CCCN6C(=O)[C@@H](NC(=O)OC)C(C)C)[nH]5)cc(F)c4-3)[nH]2)C[C@H](CC)O1 (stereo partly specified) | – | 0.642 nM | – | 17 pM | – | – | – | 2.7 nM | – | – | – | 62 pM | – |
| COC(=O)N[C@H](C(=O)N1CCC[C@H]1c1ncc(-c2ccc3c(c2)cc2n3[C@H](c3ccc4c(c3)OCCC4)Oc3cc(-c4cnc([C@@H]5CCCN5C(=O)[C@@H](NC(=O)OC)C5CCOCC5)[nH]4)cc(F)c3-2)[nH]1)C(C)C | 1 pM | 0.008 nM | 114 min | 2 pM | 19 mL/min/kg | 2 pM | 3 pM | 0.005 nM | 0.5% | – | 10 nM | 3 pM | 0.05 µM·h |
| CCCc1ccc([C@@H]2Oc3cc(-c4cnc([C@@H]5CCCN5C(=O)[C@@H](NC(=O)OC)C(C)C)[nH]4)cc(F)c3-c3cc4cc(-c5cnc([C@@H]6CCCN6C(=O)[C@@H](NC(=O)OC)[C@@H]6CCOC(C)(C)C6)[nH]5)ccc4n32)s1 | 6 pM | 0.078 nM | – | 10 pM | – | 11 pM | 9 pM | 0.084 nM | – | – | – | 16 pM | – |
